In ChEMBL document CHEMBL2401735, “Synthesis and cytotoxicity of novel (thiazol-2-yl)hydrazine derivatives as promising anti-Candida agents” (Eur J Med Chem, 2013):
In brackets after ≈: the same amount, converted by molar mass.

Experiments:
Proteus mirabilis = experiment: Antibacterial activity against Proteus mirabilis assessed as growth inhibition after 18 to 22 hrs by broth microdilution method; format: functional
Outline: (§1)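 Bacterial isolates subcultured for purity, identified conventionally. Broth microdilution per NCCLS in Mueller-Hinton II broth; plates with growth control (no compound) and medium-only control, incubated 18-22 h at 35 °C. MIC taken as lowest concentration giving complete growth inhibition by unaided eye.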

Enterobacter sp. = experiment: Antibacterial activity against Enterobacter spp. assessed as growth inhibition after 18 to 22 hrs by broth microdilution method; format: functional; outline: as §1
Candida albicans = experiment: Anticandida activity against Candida albicans clinical isolate assessed as growth inhibition after 24 hrs by broth microdilution method; format: functional
Outline: (§2)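 Clinical Candida isolates subcultured for purity and optimal growth before testing; compounds dissolved in DMSO. Broth microdilution per NCCLS in Sabouraud dextrose broth, serial dilutions, inoculum about 10³/mL, with growth control and medium-only control; 24 h incubation at 37 °C. MIC is the lowest concentration giving complete visible inhibition.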

Enterococcus faecalis = experiment: Antibacterial activity against […] assessed as growth inhibition after 18 to 22 hrs by broth microdilution method; format: functional; outline: as §1
Candida tropicalis = experiment: Anticandida activity against Candida tropicalis clinical isolate assessed as growth inhibition after 24 hrs by broth microdilution method; format: functional; outline: as §2
Klebsiella oxytoca = experiment: Antibacterial activity against Klebsiella oxytoca assessed as growth inhibition after 18 to 22 hrs by broth microdilution method; format: functional; outline: as §1
[1] = tested on: Streptococcus alpha-hemolyticus; experiment: Antibacterial activity against Streptococcus alpha-hemolyticus assessed as growth inhibition after 18 to 22 hrs by broth microdilution method
Staphylococcus aureus = experiment: Antibacterial activity against Staphylococcus aureus assessed as growth inhibition after 18 to 22 hrs by broth microdilution method; format: functional; outline: as §1
Escherichia coli = experiment: Antibacterial activity against Escherichia coli assessed as growth inhibition after 18 to 22 hrs by broth microdilution method; format: functional; outline: as §1
[Candida] sake = Anticandida activity against Candida sake clinical isolate assessed as growth inhibition after 24 hrs by broth microdilution method; format: functional; settings: Fermentozyma sake; outline: as §2
Staphylococcus warneri = experiment: Antibacterial activity against Staphylococcus warneri assessed as growth inhibition after 18 to 22 hrs by broth microdilution method; format: functional; outline: as §1
Pichia kudriavzevii = experiment: Anticandida activity against Candida krusei clinical isolate assessed as growth inhibition after 24 hrs by broth microdilution method; format: functional; outline: as §2
Candida parapsilosis = experiment: Anticandida activity against Candida parapsilosis clinical isolate assessed as growth inhibition after 24 hrs by broth microdilution method; format: functional; settings: Lodderomyces parapsilosis; outline: as §2
Nakaseomyces glabratus = experiment: Anticandida activity against Candida glabrata clinical isolate assessed as growth inhibition after 24 hrs by broth microdilution method; format: functional; outline: as §2

| SMILES | MIC (Proteus mirabilis) [µg/mL] | MIC (Enterobacter sp.) [µg/mL] | MIC (Candida albicans) [µg/mL] | MIC (Enterococcus faecalis) [µg/mL] | MIC (Candida tropicalis) [µg/mL] | MIC (Klebsiella oxytoca) [µg/mL] | MIC [1] [µg/mL] | MIC (Staphylococcus aureus) [µg/mL] | MIC (Escherichia coli) [µg/mL] | MIC ([Candida] sake) [µg/mL] | MIC (Staphylococcus warneri) [µg/mL] | MIC (Pichia kudriavzevii) [µg/mL] | MIC (Candida parapsilosis) [µg/mL] | MIC (Nakaseomyces glabratus) [µg/mL] |
| --- | --- | --- | --- | --- | --- | --- | --- | --- | --- | --- | --- | --- | --- | --- |
| CCCCC/C(C)=N/Nc1nc(-c2ccc(Cl)cc2Cl)cs1 | > 256 | > 256 | 2 (≈ 5.61 µM) | > 256 | 4 (≈ 11.2 µM) | > 256 | > 256 | > 256 | > 256 | 16 (≈ 44.9 µM) | > 256 | 4 (≈ 11.2 µM) | 16 (≈ 44.9 µM) | 2 (≈ 5.61 µM) |
| C/C(CC(C)C)=N\Nc1nc(-c2ccc(Cl)cc2Cl)cs1 | > 256 | > 256 | 256 (≈ 748 µM) | > 256 | 256 (≈ 748 µM) | > 256 | > 256 | > 256 | > 256 | 256 (≈ 748 µM) | > 256 | 256 (≈ 748 µM) | 256 (≈ 748 µM) | 128 (≈ 374 µM) |
| C=CCC/C(C)=N/Nc1nc(-c2ccc(Cl)cc2Cl)cs1 | > 256 | > 256 | 2 (≈ 5.88 µM) | > 256 | 8 (≈ 23.5 µM) | > 256 | > 256 | > 256 | > 256 | 256 (≈ 752 µM) | > 256 | 8 (≈ 23.5 µM) | 256 (≈ 752 µM) | 4 (≈ 11.8 µM) |
| CCCC/C(CC)=N/Nc1nc(-c2ccc(Cl)cc2Cl)cs1 | > 256 | > 256 | 2 (≈ 5.61 µM) | > 256 | 4 (≈ 11.2 µM) | > 256 | > 256 | > 256 | > 256 | 8 (≈ 22.5 µM) | > 256 | 4 (≈ 11.2 µM) | 8 (≈ 22.5 µM) | 4 (≈ 11.2 µM) |
| CCCCCC/C(C)=N/Nc1nc(-c2ccc(Cl)cc2Cl)cs1 | > 256 | > 256 | 2 (≈ 5.4 µM) | > 256 | 4 (≈ 10.8 µM) | > 256 | > 256 | > 256 | > 256 | 32 (≈ 86.4 µM) | > 256 | 4 (≈ 10.8 µM) | 32 (≈ 86.4 µM) | 4 (≈ 10.8 µM) |
| COc1ccc(-c2csc(NN=C(C)C)n2)c(OC)c1 | > 256 | > 256 | 128 (≈ 439 µM) | > 256 | 256 (≈ 879 µM) | > 256 | > 256 | > 256 | > 256 | 256 (≈ 879 µM) | > 256 | 256 (≈ 879 µM) | 256 (≈ 879 µM) | 128 (≈ 439 µM) |
| CC/C(C)=N/Nc1nc(-c2ccc(OC)cc2OC)cs1 | > 256 | > 256 | 64 (≈ 210 µM) | > 256 | 256 (≈ 838 µM) | > 256 | > 256 | > 256 | > 256 | 256 (≈ 838 µM) | > 256 | 256 (≈ 838 µM) | 256 (≈ 838 µM) | 128 (≈ 419 µM) |
| CCC/C(C)=N/Nc1nc(-c2ccc(OC)cc2OC)cs1 | > 256 | > 256 | 128 (≈ 401 µM) | > 256 | 256 (≈ 801 µM) | > 256 | > 256 | > 256 | > 256 | 256 (≈ 801 µM) | > 256 | 256 (≈ 801 µM) | 256 (≈ 801 µM) | 128 (≈ 401 µM) |
| CCC(CC)=NNc1nc(-c2ccc(OC)cc2OC)cs1 | > 256 | > 256 | 128 (≈ 401 µM) | > 256 | 256 (≈ 801 µM) | > 256 | > 256 | > 256 | > 256 | 256 (≈ 801 µM) | > 256 | 256 (≈ 801 µM) | 256 (≈ 801 µM) | 128 (≈ 401 µM) |
| COc1ccc(-c2csc(N/N=C(\C)CC(C)C)n2)c(OC)c1 | > 256 | > 256 | 128 (≈ 384 µM) | > 256 | 256 (≈ 768 µM) | > 256 | > 256 | > 256 | > 256 | 256 (≈ 768 µM) | > 256 | 256 (≈ 768 µM) | 256 (≈ 768 µM) | 128 (≈ 384 µM) |
| C=CCC/C(C)=N/Nc1nc(-c2ccc(OC)cc2OC)cs1 | > 256 | > 256 | 64 (≈ 193 µM) | > 256 | 256 (≈ 772 µM) | > 256 | > 256 | > 256 | > 256 | 256 (≈ 772 µM) | > 256 | 256 (≈ 772 µM) | 256 (≈ 772 µM) | 128 (≈ 386 µM) |
| CCCCC/C(C)=N/Nc1nc(-c2ccc(OC)cc2OC)cs1 | > 256 | > 256 | 64 (≈ 184 µM) | > 256 | 256 (≈ 737 µM) | > 256 | > 256 | > 256 | > 256 | 256 (≈ 737 µM) | > 256 | 256 (≈ 737 µM) | 256 (≈ 737 µM) | 128 (≈ 368 µM) |
| CCCC/C(CC)=N/Nc1nc(-c2ccc(OC)cc2OC)cs1 | > 256 | > 256 | 128 (≈ 368 µM) | > 256 | 256 (≈ 737 µM) | > 256 | > 256 | > 256 | > 256 | 256 (≈ 737 µM) | > 256 | 256 (≈ 737 µM) | 256 (≈ 737 µM) | 128 (≈ 368 µM) |
| CCCCCC/C(C)=N/Nc1nc(-c2ccc(OC)cc2OC)cs1 | > 256 | > 256 | 64 (≈ 177 µM) | > 256 | 256 (≈ 708 µM) | > 256 | > 256 | > 256 | > 256 | 256 (≈ 708 µM) | > 256 | 256 (≈ 708 µM) | 256 (≈ 708 µM) | 64 (≈ 177 µM) |
| COc1ccc(-c2csc(N/N=C(\C)C3CCCCC3)n2)c(OC)c1 | > 256 | > 256 | 64 (≈ 178 µM) | > 256 | 256 (≈ 712 µM) | > 256 | > 256 | > 256 | > 256 | 256 (≈ 712 µM) | > 256 | 256 (≈ 712 µM) | 256 (≈ 712 µM) | 64 (≈ 178 µM) |
| COc1ccc(-c2csc(NN=C3CCCCCCC3)n2)c(OC)c1 | > 256 | > 256 | 64 (≈ 178 µM) | > 256 | 256 (≈ 712 µM) | > 256 | > 256 | > 256 | > 256 | 256 (≈ 712 µM) | > 256 | 256 (≈ 712 µM) | 256 (≈ 712 µM) | 256 (≈ 712 µM) |
| CC(C)=NNc1nc(-c2ccc(Cl)cc2Cl)cs1 | > 256 | > 256 | 2 (≈ 6.66 µM) | > 256 | 4 (≈ 13.3 µM) | > 256 | > 256 | > 256 | > 256 | 8 (≈ 26.6 µM) | > 256 | 8 (≈ 26.6 µM) | 8 (≈ 26.6 µM) | 2 (≈ 6.66 µM) |
| CC/C(C)=N/Nc1nc(-c2ccc(Cl)cc2Cl)cs1 | > 256 | > 256 | 2 (≈ 6.36 µM) | > 256 | 4 (≈ 12.7 µM) | > 256 | > 256 | > 256 | > 256 | 8 (≈ 25.5 µM) | > 256 | 8 (≈ 25.5 µM) | 8 (≈ 25.5 µM) | 4 (≈ 12.7 µM) |
| CCC/C(C)=N/Nc1nc(-c2ccc(Cl)cc2Cl)cs1 | > 256 | > 256 | 2 (≈ 6.09 µM) | > 256 | 4 (≈ 12.2 µM) | > 256 | > 256 | > 256 | > 256 | 256 (≈ 780 µM) | > 256 | 256 (≈ 780 µM) | 256 (≈ 780 µM) | 2 (≈ 6.09 µM) |
| CCC(CC)=NNc1nc(-c2ccc(Cl)cc2Cl)cs1 | > 256 | > 256 | 0.5 (≈ 1.52 µM) | > 256 | 4 (≈ 12.2 µM) | > 256 | > 256 | > 256 | > 256 | 256 (≈ 780 µM) | > 256 | 256 (≈ 780 µM) | 256 (≈ 780 µM) | 4 (≈ 12.2 µM) |
| CC(C)(O/N=C(\C(=O)N[C@@H]1C(=O)N2C(C(=O)[O-])=C(C[n+]3ccccc3)CS[C@H]12)c1csc(N)n1)C(=O)O [CEFTAZIDIME] | 8 (≈ 14.6 µM) | 8 (≈ 14.6 µM) |  | 4 (≈ 7.32 µM) |  | 8 (≈ 14.6 µM) | 4 (≈ 7.32 µM) | 2 (≈ 3.66 µM) | 4 (≈ 7.32 µM) |  | 4 (≈ 7.32 µM) |  |  |  |
| OC(Cn1cncn1)(Cn1cncn1)c1ccc(F)cc1F [FLUCONAZOLE] |  |  | 4 (≈ 13.1 µM) |  | 4 (≈ 13.1 µM) |  |  |  |  | 4 (≈ 13.1 µM) |  | 4 (≈ 13.1 µM) | 4 (≈ 13.1 µM) | 4 (≈ 13.1 µM) |
| COC1=CC(=O)C[C@@H](C)[C@]12Oc1c(Cl)c(OC)cc(OC)c1C2=O [GRISEOFULVIN] |  |  | 4 (≈ 11.3 µM) |  | 8 (≈ 22.7 µM) |  |  |  |  | 8 (≈ 22.7 µM) |  | 8 (≈ 22.7 µM) | 8 (≈ 22.7 µM) | 4 (≈ 11.3 µM) |
